From ChEMBL document CHEMBL4004841, “6-Cyclohexylmethyl-3-hydroxypyrimidine-2,4-dione as an inhibitor scaffold of HIV reverase transcriptase: Impacts of the 3-OH on inhibiting RNase H and polymerase” (Eur J Med Chem, 2017)
Active and inactive are the calls of the source. The rule behind the calls is not given here.

Legend:
[1] = system: Human immunodeficiency virus 1; assay: Antiviral activity against HIV1 infected in human CEM-SS cells assessed as reduction in virus-induced cytopathic effect after 6 days by MTS assay; format: functional, cell-based; details: Human immunodeficiency virus 1, CEM-SS, 144 h
In short: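 CEM-SS cells mixed with pre-titered HIV-1 IIIB and compound, incubated 6 days; virus titer set so virus-control wells lose 70–95% viability. Cell, virus, compound-toxicity and compound-only colorimetric controls on each plate; AZT positive control. Viability by MTS; EC50 derived; mean ± standard deviation from at least two independent experiments.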

[2] = Inhibition of HIV reverse transcriptase polymerase activity assessed as reduction in dNTP incorporation using 100 nucleotide DNA/18 nucleotide DNA as template/primer measured after 30 mins; set-up: species or system Human immunodeficiency virus
In short: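 20 nM full-length RT with 40 nM template/primer (18-nt DNA primer on 100-nt DNA template) and 10 μM dNTPs in 50 mM Tris pH 7.8, 50 mM NaCl, 1% DMSO, rising compound concentrations; started with 6 mM MgCl2, 30 min at 37 °C, stopped with 100 mM EDTA. Mean ± standard deviation, ≥2 independent experiments.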

[3] = Cytotoxicity against human P4R5 cells; format: cell-based
[4] = Inhibition of RNase H activity of full length HIV reverse transcriptase using RNA-DNA duplex HTS-1 substrate; set-up: species or system Human immunodeficiency virus
[5] = Inhibition of strand transfer activity of HIV integrase expressed in Escherichia coli using 5'-[32P]-labeled oligonucleotide substrate after 60 mins by PAGE analysis; set-up: species or system Human immunodeficiency virus
In short: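 Recombinant IN (400 nM), purified with 10% glycerol in buffers, with 20 nM 5'-[32P] oligonucleotide substrate and inhibitor dilutions in 50 mM MOPS pH 7.2, 7.5 mM MgCl2, 14.3 mM 2-mercaptoethanol, 37 °C for 60 min; 10% DMSO controls. Products resolved on 20% polyacrylamide–7 M urea gels, quantified by phosphorimaging densitometry; IC50 by logistic nonlinear regression.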

[6] = system: Human immunodeficiency virus 1; assay: Antiviral activity against HIV1 infected in human P4R5 cells assessed as reduction in viral infection preincubated with cells for 24 hrs followed by viral infection measured after 48 hrs by fluorescence based beta-galactosidase reporter gene assay; format: functional, cell-based; details: Human immunodeficiency virus 1, P4/R5
In short: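 P4R5 indicator cells at 4 × 10^3 per well in DMEM/10% FBS with puromycin (1 μg/ml). Cells pretreated with 1% DMSO or varying drug concentrations for 24h, infected with HIV at MOI 1.25, then incubated 48h. Read-out: lysis, MUG substrate, 4-MU fluorescence (ex 365 nm, em 446 nm). Dose-response; mean ± SD from at least two independent experiments.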

[7] = system: Human immunodeficiency virus type 1 reverse transcriptase (Human immunodeficiency virus 1), Q72547 [Y181C]; assay: Inhibition of polymerase activity of HIV reverse transcriptase Y181C mutant assessed as reduction in dNTP incorporation up to 10 uM using 100 nucleotide DNA/18 nucleotide DNA as template/primer measured after 30 mins
In short: (§1)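 Mutant RT (20 nM) with 40 nM 18-nt DNA primer annealed to 100-nt DNA template and 10 μM dNTPs, in 50 mM Tris pH 7.8, 50 mM NaCl, 1% DMSO, with increasing compound up to 10 μM. Started with 6 mM MgCl2, run 30 min at 37 °C, stopped with 100 mM EDTA; DNA extension measured.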

[8] = system: Human immunodeficiency virus type 1 reverse transcriptase (Human immunodeficiency virus 1), Q72547 [K103N]; assay: Inhibition of polymerase activity of HIV reverse transcriptase K103N mutant assessed as reduction in dNTP incorporation up to 10 uM using 100 nucleotide DNA/18 nucleotide DNA as template/primer measured after 30 mins; in short: as §1

Row | SMILES | EC50 [1] [µM] | IC50 [2] [µM] | CC50 [3] [µM] | IC50 [4] [µM] | IC50 [5] [µM] | EC50 [6] [µM] | inhibition [7] | inhibition [8]
1 | CCc1c(CC2CCCCC2)n(COCc2ccccc2)c(=O)n(O)c1=O | 0.56 | 2.3 | > 100 | 5.5 | > 100 | 0.059 | – | –
2 | Cc1c(CC2CCCCC2)n(COCc2ccc(C(F)(F)F)cc2)c(=O)n(O)c1=O | – | 10 | > 100 | 7.6 | > 100 | > 15 | – | –
3 | CCc1c(CC2CCCCC2)n(COCc2ccc(F)c(F)c2)c(=O)n(O)c1=O | – | > 10 | > 100 | 1.7 | > 100 | 4.1 | – | –
4 | Cc1c(CC2CCCCC2)n(COCc2cccc(Cl)c2F)c(=O)n(O)c1=O | – | > 10 | > 100 | 2.2 | > 100 | > 15 | – | –
5 | CC(C)c1c(CC2CCCCC2)n(COCc2ccccc2)c(=O)[nH]c1=O | – | 0.085 | 23 | > 10 | – | 0.0052 | – | –
6 | CC(C)c1c(CC2CCCCC2)n(COCc2ccc(F)cc2)c(=O)[nH]c1=O | – | 0.3 | 31 | > 10 | – | 0.0072 | – | –
7 | Cc1c(CC2CCCCC2)n(COCc2cccc(Cl)c2F)c(=O)[nH]c1=O | – | 10 | 38 | > 10 | – | 0.83 | – | –
8 | CCc1c(CC2CCCCC2)n(COCc2ccc(F)cc2)c(=O)n(O)c1=O | 0.32 | 1.5 | > 100 | 5.8 | > 100 | 0.039 | – | –
9 | CCc1c(CC2CCCCC2)n(COCc2ccc(C)cc2)c(=O)[nH]c1=O | – | 0.36 | 30 | > 10 | – | 0.011 | – | –
10 | CCc1c(CC2CCCCC2)n(COCc2ccc(C(F)(F)F)cc2)c(=O)n(O)c1=O | – | 7 | > 100 | 10 | > 100 | 2.4 | – | –
11 | CC(C)c1c(CC2CCCCC2)n(COCc2ccc(F)cc2)c(=O)n(O)c1=O | – | 9.9 | > 100 | 2.7 | > 100 | 2.4 | – | –
12 | Cc1c(CC2CCCCC2)n(COCc2ccc(F)c(F)c2)c(=O)n(O)c1=O | – | 10 | > 100 | 4.6 | > 100 | > 15 | – | –
13 | Cc1c(CC2CCCCC2)n(COCCc2ccc(F)cc2)c(=O)[nH]c1=O | – | > 10 | 56 | > 10 | – | 5.3 | – | –
14 | Cc1c(CC2CCCCC2)n(COCc2ccc(C(F)(F)F)cc2)c(=O)[nH]c1=O | – | 10 | > 100 | > 10 | – | 0.8 | – | –
15 | CCc1c(CC2CCCCC2)n(COCc2ccc(F)cc2)c(=O)[nH]c1=O | – | 0.48 | 42 | > 10 | – | 0.0075 | – | –
16 | Cc1c(CC2CCCCC2)n(COCc2ccc(F)c(F)c2)c(=O)[nH]c1=O | – | 10 | 65 | > 10 | – | 0.21 | – | –
17 | Cc1c(CC2CCCCC2)n(COCc2ccccc2)c(=O)[nH]c1=O | – | 6.8 | > 100 | > 10 | – | 0.065 | – | –
18 | CC(C)c1c(Cc2ccccc2)n(COCc2ccccc2)c(=O)[nH]c1=O | – | 0.42 | 58 | > 10 | – | 0.011 | – | –
19 | CCc1c(CC2CCCCC2)n(COCc2ccc(C(F)(F)F)cc2)c(=O)[nH]c1=O | – | 0.81 | 28 | > 10 | – | 0.039 | – | –
20 | Cc1c(CC2CCCCC2)n(COCc2ccccc2)c(=O)n(O)c1=O | – | > 10 | > 100 | 3.1 | > 100 | > 15 | – | –
21 | CCc1c(CC2CCCCC2)n(COCc2ccc(F)c(F)c2)c(=O)[nH]c1=O | – | 0.82 | 29 | > 10 | – | 0.014 | – | –
22 | CCc1c(CC2CCCCC2)n(COCc2cccc(Cl)c2F)c(=O)[nH]c1=O | – | 1.5 | 32 | > 10 | – | 0.048 | – | –
23 | CCc1c(CC2CCCCC2)n(COCc2cccc(Cl)c2F)c(=O)n(O)c1=O | 1.8 | 6.5 | > 100 | 1.1 | > 100 | 0.42 | – | –
24 | CCc1c(CC2CCCCC2)n(COCc2ccccc2)c(=O)[nH]c1=O | – | 0.22 | > 50 | > 10 | – | 0.0062 | – | –
25 | CC(C)c1c(CC2CCCCC2)n(COCc2ccccc2)c(=O)n(O)c1=O | – | 0.45 | > 100 | 5.2 | > 100 | 0.026 | inactive | inactive
26 | Cc1c(CC2CCCCC2)n(COCCc2ccc(F)cc2)c(=O)n(O)c1=O | – | > 10 | > 100 | 3.9 | > 100 | 10 | – | –
27 | CCc1c(CC2CCCCC2)n(COCc2ccc(C)cc2)c(=O)n(O)c1=O | – | 6.5 | > 100 | 2.1 | > 100 | 0.43 | – | –
